Shown are actives, neighbours in structure and some others; about 3.1% of the full set was active somewhere.
Calb FLC – C. albicans growth inhibition with fluconazole, primary screen, CaCi-2 strain, Alamar Blue fluorescence | growth inhibition, % (no concentration beside the values) | C. albicans CaCi-2 (fluconazole-resistant clinical isolate) + fluconazole, 48 h | hit rate 0.57% among 300,000;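 active = growth inhibition above about 58% in most replicates, limit read from the data, passing the limit was not always enough; inconclusive = exactly half the replicates above a set limit; inactive = most replicates below a set limit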;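 note: all wells also contain fluconazole at 8 µg/ml as a sub-toxic cotreatment; 0% = median of DMSO wells and 100% = median of geldanamycin control wells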
Bfl-1 A1 inh – caspase 3/7 activation in MEF A1-2A-BIM cells, primary screen, A1 inhibitor project, cell-based, luminescence, HTS | caspase activation, % (test concentration not listed) | hit rate 0.066% among 330,000 | AID 2462, 2010 | Caspase-Glo 3/7 luminescence, 3 h; percent of clofoctol response, vehicle zero;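 active = over half of replicate activation scores above 10%, or exactly half above 10 with the replicate mean above 10; inconclusive = replicate mean below 10 yet half the replicates above 10; inactive = over half of replicates below 10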
Beta cell apopt – inhibitors of cytokine-induced beta cell apoptosis, primary screen, luminescence; hit rate 0.8% among 300,000; INS-1E cytokine-induced death, ATP luminescence, 48 h; percent of positive-control rescue, neutral wells zero; protection from apoptosis, % (concentration not given with the values);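 active = Every replicate reaches about 75%, or at least half do and their mean reaches it too, limit read from the data; inconclusive = At least half of replicates reach the limit but their mean does not; inactive = Under half of replicates reach the limit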;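 note: 0% = cytokine-treated negative control wells and 100% = positive control rescue; higher means more ATP so stronger rescue from cytokine killing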
CSC inhib – cancer stem cell viability inhibitors, primary screen, luminescence; hit rate 1.1% among 300,000; cancer stem cell-like cells viability; inhibition, % at 7.5 µM; in the data active = inhibition above about 75%; inconclusive = no clear call, values can overlap the other calls; tested in HMLE shEcad cells
T cruzi repl – inhibitors of intracellular T. cruzi growth, primary screen, luminescence, NIH3T3 host cells. T. cruzi beta-gal in NIH3T3, 90 h. AID 1885, 2009. inhibition, % (concentration not given with the values). hit rate 1.4% among 300,000;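 active = mean inhibition across valid replicates above about 55%, limit read from the data; inconclusive = mean below that limit but half or more replicates reach it; inactive = mean below it, under half of replicates reach it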;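 note: signal also drops with host cell toxicity which is not excluded here; 0% = plate median of DMSO wells and 100% = zero luminescence signal; higher percent means less beta-gal luminescence so fewer parasites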
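Assay system: NIH/3T3 fibroblasts plus reporter T. cruzi. Amount: NIH/3T3 cells, 5,000 per well. Buffer or medium: DMEM, 2% fetal bovine serum. Doses: compound pinned at 50 nL/well, DMSO. Schedule: ≥90 h infection period, 3 h prior cell attachment. Signal: luminescent β-galactosidase signal after 60 min lysis. Read-out: parasite load inhibition, %.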
TAG inh – inhibitors of triacylglycerol accumulation, primary screen, cell-based, uHTS, fluorescence, H9c2 | H9c2 cells, Nile Red lipid (TAG) fluorescence; cells loaded with 200 µM oleic acid | inhibition, % at 12.5 µM | hit rate 0.66% among 230,000;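 active = pattern-corrected inhibition of lipid staining of at least 50% with the nuclear-stain viability signal not falling by more than 50%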;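 note: 0% = DMSO wells and 100% = triacsin C control wells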
TAG conf – triacylglycerol accumulation inhibitors, retest, confirmation, cell-based, single concentration, Nile Red fluorescence, H9c2; shares compounds with TAG inh; H9c2 lipid accumulation; cells loaded with 200 µM oleic acid; inhibition, % at 12.5 µM; hit rate 71% among 990;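 active = mean inhibition across replicates of 40% or more; inactive = mean inhibition below 40%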;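 note: plate controls were DMSO only wells for no effect and Triacsin C treated wells for full effect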
Starred values were filed as active, the others as inactive; ? = inconclusive; nt = not tested or not shown; ! = not confirmed by another sample.

SMILES | Calb FLC | Bfl-1 A1 inh | Beta cell apopt | CSC inhib | T cruzi repl | TAG inh | TAG conf
CCCCCc1cc(=O)oc2c(C(CCN3CCCC3)c3cc(OC)c(OC)c(OC)c3)c(OC)cc(OC)c12 (stereo not given) | 20 | -1 | 44 | 52 | 50 | 94* | 77*
Cc1cc(C)c(CN2CCN(C(=O)Cn3ccc(N)nc3=O)CC2)c(C)c1 | nt | 0 | 0 | 1 | nt | -6 | nt
C=CC[C@@H](CC(=O)N(CCO)Cc1ccccc1)C(=O)N[C@H](COC(=O)[C@@H](CC=C)CC(=O)OC(C)(C)C)C(C)(C)C | nt | 0 | 12 | nt | nt | 73* | 81*
CCN(CC)CCNC(=O)C12CC3CC(CC(C3)C1)C2 | 2 | -1 | -3 | -2 | 16 | 7 | nt
CCC[C@H]1CN(c2ccccc2)C(=O)[C@@H]1CC(=O)Nc1ccc(Br)cc1 | nt | nt | nt | nt | nt | 11 | nt
COc1cc2c3c(cccc3c1)C(=O)N(CCN1CCCC1)C2=O | nt | nt | nt | nt | nt | 117* | 109*
N#C/C(=C\c1cc([N+](=O)[O-])c(N2CCCCC2)cc1N1CCCCC1)c1nn(-c2ccccc2)c(N)c1C#N | -3 | 0 | 10 | -4 | nt | 51* | 53*
Cc1ccc(Cn2cc(/C=N/NC(=O)Cc3nnc(NC(=O)c4ccc(C)cc4)s3)c3ccccc32)cc1 | 4 | 0 | 11 | -2 | -9 | 52* | 128*
CCC(C)(C)NC(=O)C(c1ccc(OC)cc1)N(Cc1ccco1)C(=O)CCC(=O)Nc1cc(C)on1 (stereo not given) | 1 | 0 | -2 | -3 | -5 | 70* | 57*
c1ccc(-c2csc(NNC3=NCCCCC3)n2)cc1 | -9 | -1 | 5 | 21 | 14 | 85* | 108*
Cc1cc(NC(=O)CSc2nc3ccccc3c(=O)n2C2CCCC2)no1 | -1 | 0 | 16 | 62 | -11 | 90* | 69*
Cc1sc(NC(=O)c2cccc([N+](=O)[O-])c2)c(C(N)=O)c1-c1ccc(C(C)(C)C)cc1 | -5 | 0 | 3 | -7 | 11 | 82* | 30
O=C(O)c1ccc(C(=O)c2ccc3c(c2)C(=O)N(CC2CCCO2)C3=O)cc1 (stereo not given) | -9 | 1 | 0 | 0 | -18 | nt | nt
COc1ccc(-c2cc(NC=O)c3ncc(-c4ccc(OC)c(OC)c4)n3c2)cc1 | nt | nt | nt | nt | nt | 56* | 66*
CCOC(=O)[C@H]1[C@H]2COc3ccc(C)cc3[C@@H]2N2C(=O)c3cc(Br)ccc3NC(=O)[C@@]12C | nt | 0 | 18 | -1 | nt | 67* | 77*
Cc1ccc(S(=O)(=O)NC2=C(N3CCN(Cc4ccccc4)CC3)C(=O)c3ccccc3C2=O)cc1 | 26 | 0 | 29 | 8 | -7 | nt | nt
COC(=O)c1cc(NC(=O)c2c(Cl)nc3sccn23)cc(C(=O)OC)c1 | 0 | 1 | 24 | 2 | -8 | 70* | 87*
NCCC(=O)N1c2ccccc2Sc2ccc(Cl)cc21 | -10 | 1 | -4 | 8 | -9 | 68* | 40
O=c1cc(-c2ccccc2)[nH]c2ccc(F)cc12 | 2 | 0 | 19 | -1 | -3 | 65* | 52*
COc1ccc(N2CCN(c3cc(C)c4ccc(O)cc4n3)CC2)cc1 | 3 | -1 | -1 | 46 | 4 | -17 | nt
O=C(Nc1ccccc1Oc1ccccc1)c1cccs1 | 5 | 0 | -5 | 4 | 1 | nt | nt
CC(C)c1ccc(Nc2ncc3c(n2)CCN(C(=O)Nc2ccc(F)c(Cl)c2)C3)cc1 | nt | nt | nt | nt | nt | 87* | 88*
Cc1cc(C)cc(NC(=O)c2ccc(N3C(=O)C4CCCCC4C3=O)cc2)c1 (stereo not given) | -10 | 0 | -1 | 1 | -9 | -2 | nt
O=C(c1ccccc1)c1ccc(Cn2cc(-c3ccccc3)nn2)cc1 | 10 | -3 | 68 | 16 | -7 | -35 | nt
CCn1c(=NC(=O)CS(=O)(=O)c2ccc(F)cc2)sc2cccc(OC)c21 | 15 | 0 | nt | -7 | 39 | -13 | nt
SMILES | Calb FLC | Bfl-1 A1 inh | Beta cell apopt | CSC inhib | T cruzi repl | TAG inh | TAG conf
CC(C)CCNCC(O)CON=C1c2ccccc2-c2ccccc21 (stereo not given) | ? | 1 | 29 | 52 | 50 | 64* | 42*
CCOc1ccccc1C1C2=C(COC2=O)Nc2cc3c(cc21)OCO3 (stereo not given) | 83* | 1 | 35 | 39 | 34 | 53* | 53*
CCOc1ccccc1CN1CCN(CCCc2ccccc2)CC1CCO (stereo not given) | -2 | 1 | -4 | 1 | -10 | nt | nt
c1ccc(Cn2c(-c3ccccc3)nc3nc4ccccc4nc32)cc1 | -10 | -1 | 11 | nt | 28 | nt | nt
O=c1cc(N2CCN(c3cccc(Cl)c3)CC2)[nH]c(=O)n1C1CCCCC1 | 2 | 0 | 89* | 66 | 16 | 69* | 58*
CC(=O)NC(c1ccc(N(C)C)cc1)c1cc(Cl)c2cccnc2c1O (stereo not given) | nt | nt | nt | nt | nt | -8 | nt
Cc1ccc(S(=O)(=O)N(C)CC(O)Cn2c3ccccc3c3ccccc32)cc1 (stereo not given) | 13 | -1 | -3 | 6 | 6 | nt | nt
Cc1cccc(Oc2nc(-c3ccccn3)nc3ccccc23)c1 | -4 | -2 | 81* | 11 | -3 | 66* | 46*
COC(=O)c1ccc(Cn2c(C)c(C(=O)NCc3ccco3)sc2=O)o1 | nt | nt | nt | nt | nt | 4 | nt
CC1CC2(C)Oc3ccccc3CC2C(C)C1CNCCCN(C)C (stereo not given) | -10 | 1 | 21 | 49 | 51 | 82* | 44*
O=C(COC(=O)c1cc(S(=O)(=O)N2CCCC2)ccc1O)NCCc1ccccc1 | nt | 3 | -4 | nt | nt | -7 | nt
O=C(CCC1CCCC1)Nc1ccc(OCC(=O)N2CCOCC2)cc1 | -13 | -1 | nt | 1 | -20 | 51* | 36
OCc1ccccc1Cn1ccnc1 | nt | nt | nt | nt | nt | 2 | nt
CCOc1ccc(-n2c(C)cc(/C=N/NC(=O)C(N)=O)c2C)cc1 | -31 | 1 | -6 | 6 | 7 | -1 | nt
COCCCNCCCOc1ccc(Cl)cc1C(C)(C)C | 18 | 1 | 8 | 23 | 46 | nt | nt
CC(=O)Nc1ccc(SC[C@H](CC(C)C)N2CCN(CC(C)C)CCC2=O)cc1 | -3 | -1 | -5 | 8 | 19 | 67* | 1

Source: PubChem BioAssay (several laboratories)
